Assay results reported in ChEMBL document CHEMBL3259728, “Design, synthesis and biological evaluation of some novel substituted quinazolines as antitumor agents” (2014).

Key:
Type in all cases: functional
KM12 [1] = experiment: Growth inhibition of human KM12 cells assessed as cell growth at 10^-4 M after 48 hrs by SRB assay; details: KM12, 48 h, read-out: Activity
SF-268 = experiment: Growth inhibition of human SF268 cells assessed as cell growth at 10^-5 M after 48 hrs by SRB assay; details: SF-268, 48 h, read-out: Activity
[2] = Growth inhibition of human EKVX cells assessed as cell growth at 10^-5 M after 48 hrs by SRB assay; details: read-out: Activity
MDA-MB-435 = experiment: Growth inhibition of human MDA-MB-435 cells assessed as cell growth at 10^-6 M after 48 hrs by SRB assay; details: MDA-MB-435, 48 h, read-out: Activity
DU-145 = experiment: Growth inhibition of human DU145 cells assessed as cell growth at 10^-4 M after 48 hrs by SRB assay; details: DU-145, 48 h, read-out: Activity
Summary of the method: (§1)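 Five-dose NCI panel protocol. Each dose (10^-4 to 10^-8 M, 10-fold steps) was given as 48 h continuous exposure, and protein was measured by SRB staining. Percentage growth at each level is [(Ti−Tz)/(C−Tz)]×100, where Tz is time-zero absorbance and C is untreated control.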

M14 [3] = experiment: Growth inhibition of human M14 cells assessed as cell growth at 10^-6 M after 48 hrs by SRB assay; details: M14, 48 h, read-out: Activity
[4] = Growth inhibition of human SF539 cells assessed as cell growth at 10^-4 M after 48 hrs by SRB assay; details: SF-539, 48 h, read-out: Activity
IGROV-1 = experiment: Cytotoxicity against human IGROV1 cells after 48 hrs by SRB assay; details: IGROV-1, 48 h
Summary of the method: (§2)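 NCI 60-cell-line panel of human tumour lines from nine cancer types. Continuous 48 h exposure at five 10-fold dilutions from 10^-4 to 10^-8 M, with 5-FU as positive control. SRB protein stain read spectrophotometrically at time zero, untreated control and each concentration. GI50, TGI and LC50 were derived from the [(Ti−Tz)/(C−Tz)]×100 growth relations, and out-of-range values are given as > or < the tested limits.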

SK-MEL-28 [5] = experiment: Growth inhibition of human SK-MEL-28 cells assessed as cell growth at 10^-8 M after 48 hrs by SRB assay; details: SK-MEL-28, 48 h, read-out: Activity
NCI-H460 [6] = experiment: Growth inhibition of human NCI-H460 cells assessed as cell growth at 10^-7 M after 48 hrs by SRB assay; details: NCI-H460, 48 h, read-out: Activity
NCI-H460 [7] = experiment: Cytotoxicity against human NCI-H460 cells after 48 hrs by SRB assay; details: NCI-H460, 48 h; summary of the method: as §2
SR = experiment: Cytotoxicity against human SR cells after 48 hrs by SRB assay; summary of the method: as §2
A498 = experiment: Growth inhibition of human A498 cells assessed as cell growth at 10^-7 M after 48 hrs by SRB assay; details: A498, 48 h, read-out: Activity; summary of the method: as §1
[8] = Growth inhibition of human HOP92 cells assessed as cell growth at 10^-4 M after 48 hrs by SRB assay; details: HOP-92, 48 h, read-out: Activity
Malme-3M = experiment: Growth inhibition of human MALME-3M cells assessed as cell growth at 10^-5 M after 48 hrs by SRB assay; details: read-out: Activity
[9] = Cytotoxicity against human NCI-ADR-RES cells after 48 hrs by SRB assay; summary of the method: as §2
NCI-H460 [10] = experiment: Growth inhibition of human NCI-H460 cells assessed as cell growth at 10^-5 M after 48 hrs by SRB assay; details: NCI-H460, 48 h, read-out: Activity
U-251 = experiment: Growth inhibition of human U251 cells assessed as cell growth at 10^-8 M after 48 hrs by SRB assay; details: U-251, 48 h, read-out: Activity
SK-MEL-28 [11] = experiment: Growth inhibition of human SK-MEL-28 cells assessed as cell growth at 10^-5 M after 48 hrs by SRB assay; details: SK-MEL-28, 48 h, read-out: Activity
M14 [12] = experiment: Cytotoxicity against human M14 cells after 48 hrs by SRB assay; details: M14, 48 h; summary of the method: as §2
KM12 [13] = experiment: Growth inhibition of human KM12 cells assessed as cell growth at 10^-7 M after 48 hrs by SRB assay; details: KM12, 48 h, read-out: Activity
SNB-75 = experiment: Growth inhibition of human SNB75 cells assessed as cell growth at 10^-8 M after 48 hrs by SRB assay; details: SNB-75, 48 h, read-out: Activity
M14 [14] = experiment: Growth inhibition of human M14 cells assessed as cell growth at 10^-5 M after 48 hrs by SRB assay; details: M14, 48 h, read-out: Activity
[15] = Growth inhibition of human HCT15 cells assessed as cell growth at 10^-6 M after 48 hrs by SRB assay; details: HCT-15, 48 h, read-out: Activity
ACHN = experiment: Growth inhibition of human ACHN cells assessed as cell growth at 10^-5 M after 48 hrs by SRB assay; details: read-out: Activity; summary of the method: as §1
RPMI-8226 = experiment: Growth inhibition of human RPMI8226 cells assessed as cell growth at 10^-5 M after 48 hrs by SRB assay; details: RPMI-8226, 48 h, read-out: Activity
T47D = experiment: Growth inhibition of human T47D cells assessed as cell growth at 10^-6 M after 48 hrs by SRB assay; details: read-out: Activity
[16] = Growth inhibition of human UO31 cells assessed as cell growth at 10^-5 M after 48 hrs by SRB assay; details: UO-31, 48 h, read-out: Activity
BT-549 = experiment: Cytotoxicity against human BT549 cells after 48 hrs by SRB assay; details: BT-549, 48 h; summary of the method: as §2
NCI-H322M = experiment: Growth inhibition of human NCI-H322M cells assessed as cell growth at 10^-8 M after 48 hrs by SRB assay; details: read-out: Activity
[17] = read-out: LC50 (the source's name)
[18] = read-out: pLC50 (the source's name) (converted)

Compound: Cc1ccc(-c2nc3ccc(Cl)cc3c(=O)n2/N=C/c2ccccc2)cc1
- growth at 100 µM (KM12 [1]): 63%
- growth at 10 µM (SF-268): 50%
- growth at 10 µM [2]: 34%
- growth at 1 µM (MDA-MB-435): 87%
- growth at 100 µM (DU-145): 49%
- growth at 1 µM (M14 [3]): 97%
- growth at 100 µM [4]: 75%
- GI50 (IGROV-1; read-out: GI50): 3.69 µM
- CC50 (IGROV-1; [17]): > 100 µM
- TGI (IGROV-1; read-out: TGI): > 100 µM
- GI50 (IGROV-1; read-out: pGI50 (converted)): 3.72 µM
- CC50 (IGROV-1; [18]): > 100 µM
- TGI (IGROV-1; read-out: pTGI): > 100 µM
- growth at 0.01 µM (SK-MEL-28 [5]): 102%
- growth at 0.1 µM (NCI-H460 [6]): 99%
- GI50 (NCI-H460 [7]; read-out: GI50): 3.68 µM
- CC50 (NCI-H460 [7]; [17]): > 100 µM
- TGI (NCI-H460 [7]; read-out: TGI): > 100 µM
- GI50 (NCI-H460 [7]; read-out: pGI50 (converted)): 3.72 µM
- CC50 (NCI-H460 [7]; [18]): > 100 µM
- TGI (NCI-H460 [7]; read-out: pTGI): > 100 µM
- GI50 (SR; read-out: GI50): > 100 µM
- CC50 (SR; [17]): > 100 µM
- TGI (SR; read-out: TGI): > 100 µM
- GI50 (SR; read-out: pGI50 (converted)): > 100 µM
- CC50 (SR; [18]): > 100 µM
- TGI (SR; read-out: pTGI): > 100 µM
- growth at 0.1 µM (A498): 85%
- growth at 100 µM [8]: 15%
- growth at 10 µM (Malme-3M): 43%
- GI50 ([9]; read-out: GI50): 8.87 µM
- CC50 [9, 17]: > 100 µM
- TGI ([9]; read-out: TGI): > 100 µM
- GI50 ([9]; read-out: pGI50 (converted)): 8.91 µM
- CC50 [9, 18]: > 100 µM
- TGI ([9]; read-out: pTGI): > 100 µM
- growth at 10 µM (NCI-H460 [10]): 23%
- growth at 0.01 µM (U-251): 99%
- growth at 10 µM (SK-MEL-28 [11]): 60%
- GI50 (M14 [12]; read-out: GI50): 56.2 µM
- CC50 (M14 [12]; [17]): > 100 µM
- TGI (M14 [12]; read-out: TGI): > 100 µM
- GI50 (M14 [12]; read-out: pGI50 (converted)): 56.2 µM
- CC50 (M14 [12]; [18]): > 100 µM
- TGI (M14 [12]; read-out: pTGI): > 100 µM
- growth at 0.1 µM (KM12 [13]): 97%
- growth at 0.01 µM (SNB-75): 87%
- growth at 10 µM (M14 [14]): 60%
- growth at 1 µM [15]: 93%
- growth at 10 µM (ACHN): 10%
- growth at 10 µM (RPMI-8226): 72%
- growth at 1 µM (T47D): 100%
- growth at 10 µM [16]: 42%
- GI50 (BT-549; read-out: GI50): 100 µM
- CC50 (BT-549; [17]): > 100 µM
- TGI (BT-549; read-out: TGI): > 100 µM
- GI50 (BT-549; read-out: pGI50 (converted)): > 100 µM
- CC50 (BT-549; [18]): > 100 µM
- TGI (BT-549; read-out: pTGI): > 100 µM
- growth at 0.01 µM (NCI-H322M): 87%
